# Results from ChEMBL document CHEMBL3994593, “Diterpenoids of the Cassane Type from Caesalpinia decapetala” (J Nat Prod, 2016).
# Tests used:
# Format in all cases: functional, cell-based
# [1] = system: A2780; experiment: Cytotoxicity against human A2780 cells assessed as reduction in cell viability after 48 hrs by MTT assay; details: A2780, 48 h
# Method in brief: (§1)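 Cells grown in RPMI 1640 with 10% FBS, penicillin/streptomycin, at 37 °C, 5% CO2. Seeded at 5000 cells/well, compounds added after 24 h, then 48 h incubation; MTT formazan read at 570 nm. Five concentrations (50, 25, 10, 2.5, 1 μM), 0.5% DMSO final, triplicate experiments; IC50 as mean ± SEM. Gemcitabine and cisplatin as positive controls.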
# [2] = system: Panc02; experiment: Cytotoxicity against mouse Panc02 cells assessed as reduction in cell viability after 48 hrs by MTT assay; details: Panc02, 48 h; method in brief: as §1
# [3] = system: B16; experiment: Cytotoxicity against mouse B16 cells assessed as reduction in cell viability after 48 hrs by MTT assay; details: B16, 48 h; method in brief: as §1
# [4] = system: T-cell; experiment: Cytotoxicity against ConA-stimulated Balb/c mouse T cells assessed as reduction in cell viability after 48 hrs by MTT assay
# Method in brief: (§2)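 Splenocytes from three male Balb/c mice (4−6 weeks); T and B cells enriched on nylon-wool column, stimulated with 5 μg/mL ConA (T) or 10 μg/mL LPS (B). Then handled as the tumor-cell MTT assay: 48 h exposure, 570 nm read, five concentrations 1–50 μM, 0.5% DMSO final, triplicate. Cyclosporin A and mycophenolate mofetil as positive controls.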
# [5] = system: B-cell; experiment: Cytotoxicity against LPS-stimulated Balb/c mouse B cells assessed as reduction in cell viability after 48 hrs by MTT assay; method in brief: as §2
# [6] = system: SW1990; experiment: Cytotoxicity against human SW1990 cells assessed as reduction in cell viability after 48 hrs by MTT assay; details: SW1990, 48 h; method in brief: as §1
# [7] = system: HepG2; experiment: Cytotoxicity against human HepG2 cells assessed as reduction in cell viability after 48 hrs by MTT assay; details: HepG2, 48 h; method in brief: as §1
Structure (SMILES),IC50 [1] [µM],IC50 [2] [µM],IC50 [3] [µM],IC50 [4] [µM],IC50 [5] [µM],IC50 [6] [µM],IC50 [7] [µM]
COC(=O)[C@]1(C)CCC[C@]23C(O)O[C@H](C[C@H]4[C@@H](C)c5ccoc5C[C@@H]42)[C@H]31 (some centres not stated),> 10,> 10,> 10,> 10,> 10,–,–
COC(=O)[C@@]1(C)[C@@H]2CC[C@@H]3[C@@H]4[C@@H](OC[C@@]42CC[C@@H]1O)c1occc1[C@@H]3C,> 10,> 10,> 10,> 10,> 10,2.9 to 8.9,–
COC(=O)[C@]1(C)[C@@H](O)CC[C@@]23C(=O)O[C@H]4c5occc5[C@H](C)[C@H](CC[C@@H]12)[C@H]43,> 10,> 10,> 10,> 10,> 10,2.9 to 8.9,–
COC(=O)[C@]1(C)CCC[C@]23CO[C@H]4c5occc5[C@H](C)[C@@H]([C@H]42)[C@@H](OC(C)=O)C[C@H]31,> 10,> 10,> 10,> 10,> 10,–,–
COC(=O)[C@]1(C)CCC[C@@]2(COC(C)=O)[C@H]1[C@H](O)C[C@H]1[C@@H](C)C3=CC(=O)O[C@]3(OC)C[C@@H]12,> 10,> 10,> 10,> 10,> 10,–,–
COC(=O)[C@]1(C)CCC[C@@]2(COC(C)=O)[C@H]1[C@H](O)C[C@H]1[C@@H](C)c3ccoc3C[C@@H]12,> 10,> 10,> 10,> 10,> 10,2.9 to 8.9,3.9
C=C1CC[C@@H]2[C@](C)(CCC[C@]2(C)C(=O)O)[C@H]1CC(=O)/C(C)=C/CO,> 10,> 10,> 10,> 10,> 10,–,–
COC(=O)[C@]1(C)[C@@H](OC(C)=O)CC[C@@]23C(=O)O[C@H]4c5occc5[C@H](C)[C@H](CC[C@@H]12)[C@H]43,> 10,> 10,> 10,> 10,> 10,–,–
COC(=O)[C@]1(C)[C@@H](OC(C)=O)CC[C@@]23CO[C@H]4c5occc5[C@H](C)[C@H](CC[C@H]21)[C@H]43,> 10,> 10,> 10,> 10,> 10,–,–
COC(=O)[C@]1(C)CCC[C@]23CO[C@H]4c5occc5[C@H](C)[C@@H]([C@H]42)[C@@H](O)C[C@H]31,> 10,> 10,> 10,> 10,> 10,2.9 to 8.9,–
COC(=O)[C@@]1(C)[C@@H](OC(C)=O)CC[C@]2(C(=O)O)[C@H]3Cc4occc4[C@H](C)[C@@H]3CC[C@@H]12,> 10,> 10,> 10,> 10,> 10,–,–
COC(=O)[C@]1(C)CCC[C@]2(COC(C)=O)c3cc4occc4c(C)c3C[C@@H](OC(C)=O)[C@H]21,> 10,> 10,> 10,> 10,> 10,2.9 to 8.9,–
C=C1CC[C@@H]2[C@](C)(CCC[C@]2(C)C(=O)O)[C@H]1/C=C/C(C)=O,> 10,> 10,> 10,> 10,> 10,–,–
Nc1ccn([C@@H]2O[C@H](CO)[C@@H](O)C2(F)F)c(=O)n1 [GEMCITABINE],–,–,–,–,–,2.3,–
